Where two headings read alike, the source gives them in different places.
Key:
5-HT2A receptor [1] = molecular target: T1, 5-HT2A receptor (Homo sapiens, UniProt P28223); assay: G protein; type: cell-based
5-HT2B receptor = 5-HT2B receptor (Homo sapiens, UniProt P41595); assay: G protein; type: cell-based
5-HT2C receptor [2] = molecular target: T2, 5-HT2C receptor (Homo sapiens, UniProt P28335); assay: G protein; type: cell-based
T2 sequence (P28335 33-458): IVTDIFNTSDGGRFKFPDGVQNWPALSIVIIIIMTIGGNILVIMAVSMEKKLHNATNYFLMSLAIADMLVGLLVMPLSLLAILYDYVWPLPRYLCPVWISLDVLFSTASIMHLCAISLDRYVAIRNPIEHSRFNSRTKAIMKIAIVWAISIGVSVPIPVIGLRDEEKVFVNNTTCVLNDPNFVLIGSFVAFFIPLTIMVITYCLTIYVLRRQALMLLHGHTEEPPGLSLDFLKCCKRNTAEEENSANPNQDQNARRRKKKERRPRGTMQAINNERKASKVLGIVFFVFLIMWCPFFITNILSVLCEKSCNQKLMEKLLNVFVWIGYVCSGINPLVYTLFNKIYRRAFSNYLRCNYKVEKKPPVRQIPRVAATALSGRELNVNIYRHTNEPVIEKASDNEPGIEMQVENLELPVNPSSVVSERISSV

5-HT1A receptor = 5-HT1A receptor (Homo sapiens, UniProt P08908); assay: 5-HTome G protein activation BRET screen; type: cell-based; conditions: 5-HTome screen
Chain of 5-HT1A receptor (P08908 whole entry): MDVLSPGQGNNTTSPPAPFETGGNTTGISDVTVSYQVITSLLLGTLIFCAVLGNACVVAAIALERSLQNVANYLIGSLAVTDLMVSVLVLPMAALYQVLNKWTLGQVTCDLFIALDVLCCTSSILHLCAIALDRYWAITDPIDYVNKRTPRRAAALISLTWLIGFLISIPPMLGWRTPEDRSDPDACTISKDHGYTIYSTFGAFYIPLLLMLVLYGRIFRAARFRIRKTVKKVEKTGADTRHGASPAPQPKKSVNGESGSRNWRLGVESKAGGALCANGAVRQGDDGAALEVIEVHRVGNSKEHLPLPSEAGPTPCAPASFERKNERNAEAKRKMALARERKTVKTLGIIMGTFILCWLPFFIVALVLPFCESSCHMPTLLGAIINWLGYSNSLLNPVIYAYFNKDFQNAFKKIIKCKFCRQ
Outline: (§1)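 Human 5-HT receptors (12 in the panel) are tested by G protein-dissociation BRET2. Cells are reverse-transfected about 48 h before assay with receptor:Gα-Rluc8:Beta:GFP2-γ (TRUPATH) at 1:1:1:1 and plated in 1% dFBS. Drug is added in HBSS/20 mM HEPES pH 7.4 with 0.3% BSA and 0.03% ascorbic acid, then incubated 60 min at 37°C. Coelenterazine 400a is 5 uM final. The 510/400 ratio is normalized to % positive control, with EC50/Emax from log(agonist) vs response. Three independent experiments in triplicate.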

5-HT1B receptor = 5-HT1B receptor (Homo sapiens, UniProt P28222); assay: 5-HTome G protein activation BRET screen; type: cell-based; conditions: 5-HTome screen
Chain of 5-HT1B receptor (P28222 whole entry): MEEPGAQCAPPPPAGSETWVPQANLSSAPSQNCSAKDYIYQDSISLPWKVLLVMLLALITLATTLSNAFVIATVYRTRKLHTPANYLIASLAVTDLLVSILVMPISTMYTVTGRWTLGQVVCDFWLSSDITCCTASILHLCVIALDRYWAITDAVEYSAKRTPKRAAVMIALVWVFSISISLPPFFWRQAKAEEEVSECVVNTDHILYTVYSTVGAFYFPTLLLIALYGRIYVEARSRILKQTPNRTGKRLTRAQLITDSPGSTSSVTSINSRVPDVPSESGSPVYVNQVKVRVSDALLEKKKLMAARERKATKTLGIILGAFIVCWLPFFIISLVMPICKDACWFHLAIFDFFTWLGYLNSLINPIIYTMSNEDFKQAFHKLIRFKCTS
Outline: as §1

5-HT1D receptor = 5-HT1D receptor (Homo sapiens, UniProt P28221); assay: 5-HTome G protein activation BRET screen; type: cell-based; conditions: 5-HTome screen
Chain of 5-HT1D receptor (P28221 whole entry): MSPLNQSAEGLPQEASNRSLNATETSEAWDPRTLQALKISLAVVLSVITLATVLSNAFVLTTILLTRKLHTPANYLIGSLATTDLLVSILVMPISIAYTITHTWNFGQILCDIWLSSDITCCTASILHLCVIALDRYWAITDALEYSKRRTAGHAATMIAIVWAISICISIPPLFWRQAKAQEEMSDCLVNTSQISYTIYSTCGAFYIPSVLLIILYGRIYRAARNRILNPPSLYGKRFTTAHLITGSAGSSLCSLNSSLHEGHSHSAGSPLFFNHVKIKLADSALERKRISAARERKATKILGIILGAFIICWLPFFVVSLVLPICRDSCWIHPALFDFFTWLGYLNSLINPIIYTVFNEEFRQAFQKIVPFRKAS
Outline: as §1

5-HT1e receptor = 5-HT1e receptor (Homo sapiens, UniProt P28566); assay: 5-HTome G protein activation BRET screen; type: cell-based; conditions: 5-HTome screen
Chain of 5-HT1e receptor (P28566 whole entry): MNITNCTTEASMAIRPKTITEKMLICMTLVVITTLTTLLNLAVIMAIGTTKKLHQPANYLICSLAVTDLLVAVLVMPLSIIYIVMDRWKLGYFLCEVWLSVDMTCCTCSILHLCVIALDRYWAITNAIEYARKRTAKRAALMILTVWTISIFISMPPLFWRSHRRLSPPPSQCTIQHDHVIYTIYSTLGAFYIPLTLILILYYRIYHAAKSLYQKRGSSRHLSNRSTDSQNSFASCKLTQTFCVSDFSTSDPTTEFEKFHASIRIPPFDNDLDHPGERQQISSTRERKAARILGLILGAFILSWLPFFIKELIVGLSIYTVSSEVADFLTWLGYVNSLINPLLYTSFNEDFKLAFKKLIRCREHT
Outline: as §1

5-HT1F receptor = 5-HT1F receptor (Homo sapiens, UniProt P30939); assay: 5-HTome G protein activation BRET screen; type: cell-based; conditions: 5-HTome screen
Chain of 5-HT1F receptor (P30939 whole entry): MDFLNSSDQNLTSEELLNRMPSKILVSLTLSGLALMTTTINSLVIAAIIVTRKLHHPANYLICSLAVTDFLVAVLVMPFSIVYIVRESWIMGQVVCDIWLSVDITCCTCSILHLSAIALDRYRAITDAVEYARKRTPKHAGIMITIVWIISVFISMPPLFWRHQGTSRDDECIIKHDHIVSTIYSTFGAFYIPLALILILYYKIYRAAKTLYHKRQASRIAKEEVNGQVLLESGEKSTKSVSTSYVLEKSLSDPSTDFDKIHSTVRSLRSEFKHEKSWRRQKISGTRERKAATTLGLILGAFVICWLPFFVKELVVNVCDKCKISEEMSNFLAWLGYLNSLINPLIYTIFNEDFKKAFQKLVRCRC
Outline: as §1

5-HT2A receptor [3] = molecular target: T1, 5-HT2A receptor; assay: Calcium flux assay; type: cell-based
Outline: (§2)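 Flp-In 293 T-Rex cells stably carry tetracycline-inducible human 5-HT2A or 5-HT2C. Expression is induced with tetracycline (2 ug/mL) the day before, with about 7,500 cells/well in 1% dialyzed FBS. Cells are loaded with Fluo-4 Direct for 1 h at 37°C in HBSS/20 mM HEPES pH 7.4 with 2.5 mM probenecid, then held 15 min at RT. Fluorescence is read 10 s baseline, then 5-10 min after drug. Peak fold-over-basal or AUC is normalized to % 5-HT, with EC50/Emax from nonlinear regression.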

5-HT2C receptor [4] = molecular target: T2, 5-HT2C receptor; assay: Calcium flux assay; type: cell-based; conditions: relative to 5-HT
Outline: as §2

5-HT2A receptor [5] = molecular target: T1, 5-HT2A receptor; assay: Radioligand displacement assay; type: binding; conditions: standard radioligand 125I-DOI
mice [6] = assay: Head twitch response; type: in vivo, mouse
mice [7] = assay: Open field test; type: in vivo, mouse; conditions: for effect on general locomotion: s.c.
mice [8] = assay: Elevated plus maze; type: in vivo, mouse; conditions: 30 minutes and 4 hours post single s.c. injection
Outline: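 Elevated plus maze in mice given a single subcutaneous injection of test compound or a reference psychedelic. Time in open vs closed arms and arm entries are scored at 30 min and 4 h post-injection. n=10/group, mean ± S.E.M. Analysis is two-way ANOVA with Dunnett's post hoc test.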

mice [9] = assay: Novelty suppressed feeding; type: in vivo, mouse; conditions: 7 days post-drug administration; 10mg/kg
[10] = test system: auxilin knockout (KO) mice; assay: Auxilin KO Parkinson's model, balance beam; type: in vivo, mouse; conditions: 10 mg/kg i.p., 15 to 30 minutes after treatment
Outline: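 Auxilin KO and WT mice aged 9-12 months, sex balanced, n=5-7/group. Vehicle is 0.85% saline i.p. at 10 ml/kg. Test compound is 10 mg/kg i.p. in 0.85% saline with 2 molar equivalents of glacial acetic acid, at 10 ml/kg. Baseline testing is done one week before treatment and repeated 15-30 min post-dose. Balance beam: mice walk a raised narrow beam to a safety box, scored as average crossing time and crossings per minute. Mean ± S.E.M.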

[11] = test system: auxilin knockout (KO) mice; assay: Auxilin KO Parkinson's model, hind limb clasping; type: in vivo, mouse; conditions: 10 mg/kg i.p., 15 to 30 minutes after treatment
Outline: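 Auxilin KO and WT mice aged 9-12 months, sex balanced, n=5-7/group, treated i.p. with vehicle (0.85% saline) or test compound at 10 mg/kg in saline with 2 molar equivalents of acetic acid, at 10 ml/kg. Testing is done one week pre-treatment and 15-30 min post-dose. Mice are held by the tail base and lowered for 30 s. Clasping is scored 0 (none), 1 (one limb) or 2 (both limbs), and total clasping duration is recorded. Kruskal-Wallis with Dunn's post hoc test.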

humans = conditions: cited from earlier work
patients = conditions: cited from earlier work
cats = conditions: 10 mg/kg, s.c., versus (R)-DOM 0.5 mg/kg; cited from earlier work
rabbits = conditions: cited from earlier work
rats = conditions: 10 mg/kg, s.c. or i.p. ref 12, 13; cited from earlier work
[12] = read-out: EC50 (Gq), Gq dissociation BRET

T1 sequence (P28223 whole entry): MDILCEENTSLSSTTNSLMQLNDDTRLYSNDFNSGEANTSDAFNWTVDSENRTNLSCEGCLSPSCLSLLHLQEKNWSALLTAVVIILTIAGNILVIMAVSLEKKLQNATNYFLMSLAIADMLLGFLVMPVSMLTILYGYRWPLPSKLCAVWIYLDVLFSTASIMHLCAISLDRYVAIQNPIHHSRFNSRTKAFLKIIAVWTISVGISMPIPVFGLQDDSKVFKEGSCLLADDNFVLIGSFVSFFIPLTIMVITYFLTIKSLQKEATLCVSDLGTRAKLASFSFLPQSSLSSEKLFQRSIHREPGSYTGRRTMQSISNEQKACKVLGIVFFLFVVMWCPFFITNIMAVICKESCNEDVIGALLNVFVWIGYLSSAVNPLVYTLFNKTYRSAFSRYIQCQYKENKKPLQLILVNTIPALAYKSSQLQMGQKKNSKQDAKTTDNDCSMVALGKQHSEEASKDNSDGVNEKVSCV
Chain of 5-HT2B receptor (P41595 whole entry): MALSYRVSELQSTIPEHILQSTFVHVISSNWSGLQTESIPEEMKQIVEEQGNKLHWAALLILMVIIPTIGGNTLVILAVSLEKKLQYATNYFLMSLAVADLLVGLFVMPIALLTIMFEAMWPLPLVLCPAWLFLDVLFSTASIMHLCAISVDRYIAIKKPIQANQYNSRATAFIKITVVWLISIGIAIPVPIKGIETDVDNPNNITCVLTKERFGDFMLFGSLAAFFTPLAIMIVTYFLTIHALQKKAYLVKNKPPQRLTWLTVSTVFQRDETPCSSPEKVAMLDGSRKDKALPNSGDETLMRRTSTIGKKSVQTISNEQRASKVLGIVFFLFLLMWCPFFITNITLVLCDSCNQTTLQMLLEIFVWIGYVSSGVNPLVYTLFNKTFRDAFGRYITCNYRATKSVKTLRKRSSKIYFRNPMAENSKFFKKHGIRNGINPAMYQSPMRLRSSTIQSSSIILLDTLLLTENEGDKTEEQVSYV

SMILES: CC[C@@H](N)Cc1cc(OC)c(C)cc1OC [(R)-Ariadne]
- EC50 (5-HT2A receptor [1]; 5-HTome screen): < 1000 nM
- Emax (5-HT2A receptor [1]; 5-HTome screen): > 70%
- EC50 (5-HT2A receptor [1]; [12]): 149 nM
- EC50 (5-HT2B receptor; 5-HTome screen): < 1000 nM
- Emax (5-HT2B receptor; 5-HTome screen): > 70%
- EC50 (5-HT2B receptor; [12]): 739 nM
- EC50 (5-HT2C receptor [2]; 5-HTome screen): < 1000 nM
- Emax (5-HT2C receptor [2]; 5-HTome screen): > 70%
- EC50 (5-HT2C receptor [2]; [12]): 249 nM
- EC50 (5-HT1A receptor): 300 to 600 nM
- EC50 (5-HT1B receptor): 4000 nM
- EC50 (5-HT1D receptor): 300 to 600 nM
- EC50 (5-HT1e receptor): 300 to 600 nM
- EC50 (5-HT1F receptor): 300 to 600 nM
- EC50 (5-HT2A receptor [3]; read-out: EC50 (calcium flux)): 30 nM
- Emax (calcium flux) (5-HT2A receptor [3]; relative to 5-HT): 96%
- Emax (calcium flux) (5-HT2C receptor [4]): 60%
- Ki (5-HT2A receptor [5]): 53 nM
- HTR after pretreatment with 5-HT2A antagonist MDL100,907 (volinanserin) (mice [6]; MDL100907 0.01 and 0.032 mg/kg ip 15 min prior): completely inhibited
- dose of peak (maximum) HTR (mice [6]; s.c.): 10 mg/kg
- effect on general locomotion (mice [7]; 10 mg/kg): minor sedative effect
- effect on general locomotion (mice [7]; 30 mg/kg): marked sedation
- time in the center of the arena (mice [7]; mouse, in vivo): trend for spending less time in the center of the arena
- effect on open arm entries and time (mice [8]): acute anxiogenic-like effect
- latency to bite food pellets (mice [9]): dose-dependent trend toward reducing latency to bite
- number of balance beam runs, Aux-KO mice post-treatment [10]: significantly higher and comparable to WT mice
- clasping duration, Aux-KO mice [11]: down to zero
- clasping score, Aux-KO mice [11]: down to zero
- hallucinogenic / psychoactive effect (humans; 25 mg p.o. ref 6): no hallucinogenic effect but a mild threshold psychoactive effect
- psychedelic effects (humans; 100-300 mg, geriatric senile subjects ref 38): no psychedelics effects
- hallucinogenic effects (humans; up to 270 mg, healthy subjects ref 14): No hallucinations or perceptual alterations were observed
- hallucinogenic effects (humans; up to (and beyond) 100 mg per day, route not specified ref 8): no hallucinations
- hallucinogenic effects (humans; up to (and beyond) 100 mg per day, route not specified ref 8, listed as BL-3912A): lack of hallucinogenic effects
- effect in geriatric senile subjects (patients; 50 mg per day ref 8): Improvement in alertness, mobility and sociability
- effect in subjects with Parkinson's disease (patients; 100 mg per day ref 8): nearly complete remission of symptoms
- effect in patients with schizophrenia and bipolar disorder (patients; 50-100 mg per day ref 8): rapid remission of psychotic symptoms
- DOM-like effects (cats): nearly no DOM-like effects
- shift in potency between (R)-DOM and (R)-Ariadne (rabbits): 25 fold
- avoidance behavior (rats): improved avoidance behavior

— PMC10147382 (ACS chemical neuroscience, 2022)
